Reference: ChEMBL document CHEMBL4602706, “Natural Product Evodiamine with Borate Trigger Unit: Discovery of Potent Antitumor Agents against Colon Cancer” (ACS Med Chem Lett, 2020)
The source made the active and inactive calls. The rule behind the calls is not given here.

Columns and labels:
MCF7 = test: Antiproliferative activity against human MCF7 cells incubated for 72 hrs by CCK8 assay; type: functional, cell-based
Outline: (§1)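 HCT116, MCF-7 and A549 human cancer cell lines; antiproliferative activity read out by CCK8 assay. Evodiamine derivatives and camptothecin served as positive controls.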

HCT-116 [1] = test: Antiproliferative activity against human HCT116 cells incubated for 72 hrs by CCK8 assay; type: functional, cell-based; outline: as §1
A549 = test: Antiproliferative activity against human A549 cells incubated for 72 hrs by CCK8 assay; type: functional, cell-based; outline: as §1
[2] = molecular target: T1, DNA topoisomerase 1 (Homo sapiens) (UniProt P11387); test: Inhibition of Top1 (unknown origin) at 125 uM using supercoiled pBR322 plasmid DNA as substrate incubated for 15 mins by PI staining based agarose gel electrophoresis analysis
T1 sequence (whole entry): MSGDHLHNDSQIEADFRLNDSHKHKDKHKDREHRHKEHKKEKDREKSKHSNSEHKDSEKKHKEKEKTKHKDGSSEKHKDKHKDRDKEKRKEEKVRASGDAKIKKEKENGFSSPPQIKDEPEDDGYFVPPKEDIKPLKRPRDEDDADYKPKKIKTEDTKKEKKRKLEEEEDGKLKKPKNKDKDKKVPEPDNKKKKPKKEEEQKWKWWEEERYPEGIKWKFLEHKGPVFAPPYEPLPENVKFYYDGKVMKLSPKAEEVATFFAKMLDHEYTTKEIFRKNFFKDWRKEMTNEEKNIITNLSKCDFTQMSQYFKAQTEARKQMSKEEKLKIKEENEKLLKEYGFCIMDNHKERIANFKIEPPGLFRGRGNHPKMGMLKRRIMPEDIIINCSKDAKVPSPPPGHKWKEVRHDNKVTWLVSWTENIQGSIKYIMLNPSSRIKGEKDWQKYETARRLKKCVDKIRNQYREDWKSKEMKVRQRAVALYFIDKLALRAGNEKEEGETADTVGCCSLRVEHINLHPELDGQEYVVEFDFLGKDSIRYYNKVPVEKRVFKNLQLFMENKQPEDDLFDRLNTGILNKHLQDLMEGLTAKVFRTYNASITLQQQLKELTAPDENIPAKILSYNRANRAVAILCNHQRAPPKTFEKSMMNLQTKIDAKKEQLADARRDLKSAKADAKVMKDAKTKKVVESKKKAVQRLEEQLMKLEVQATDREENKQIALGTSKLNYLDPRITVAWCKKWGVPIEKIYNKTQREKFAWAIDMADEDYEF
Outline: (§2)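 Top1 inhibition tested at 500, 250 and 125 μM, and over 27.9 to 250 μM for selected compounds.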

[3] = molecular target: T1, DNA topoisomerase 1 (Homo sapiens); test: Inhibition of Top1 (unknown origin) at 500 uM using supercoiled pBR322 plasmid DNA as substrate incubated for 15 mins by PI staining based agarose gel electrophoresis analysis; outline: as §2
[4] = molecular target: T2, DNA topoisomerase II (Homo sapiens) (UniProt P11388+Q02880); test: Inhibition of Top2 (unknown origin) at 50 uM using supercoiled pBR322 plasmid DNA as substrate incubated for 30 mins by PI staining based agarose gel electrophoresis analysis; type: protein assay
HCT-116 [5] = test: Induction of cell cycle arrest in human HCT116 cells assessed as accumulation at S phase at 0.05 uM incubated for 24 hrs by propidium iodide staining based flow cytometry (reference value: 30.31 to 40.69%); type: functional
HCT-116 [6] = test: Induction of apoptosis in human HCT116 cells assessed as apoptotic cells at 0.2 uM incubated for 48 hrs by AnnexinV-FITC/PI staining based flow cytometric analysis (reference value: 6.25 to 8.23%); type: functional
Outline: (§3)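 HCT116 cells exposed to 0.05, 0.2 or 0.4 μM for 48 h. Apoptotic cells quantified by flow cytometry, n = 3.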

HCT-116 [7] = test: Induction of apoptosis in human HCT116 cells assessed as apoptotic cells at 0.05 uM incubated for 48 hrs by AnnexinV-FITC/PI staining based flow cytometric analysis (reference value: 6.25 to 8.23%); type: functional; outline: as §3
[8] = molecular target: T1, DNA topoisomerase 1 (Homo sapiens); test: Inhibition of Top1 (unknown origin) at 83.3 uM using supercoiled pBR322 plasmid DNA as substrate incubated for 15 mins by PI staining based agarose gel electrophoresis analysis
HCT-116 [9] = test: Induction of cell cycle arrest in human HCT116 cells assessed as accumulation at G2 phase at 0.4 uM incubated for 24 hrs by propidium iodide staining based flow cytometry (reference value: 18.51 to 20.82%); type: functional
HCT-116 [10] = test: Induction of cell cycle arrest in human HCT116 cells assessed as accumulation at S phase at 0.4 uM incubated for 24 hrs by propidium iodide staining based flow cytometry (reference value: 30.31 to 40.69%); type: functional
HCT-116 [11] = test: Induction of cell cycle arrest in human HCT116 cells assessed as accumulation at S phase at 0.2 uM incubated for 24 hrs by propidium iodide staining based flow cytometry (reference value: 30.31 to 40.69%); type: functional
[12] = Drug metabolism in human HCT116 cells assessed as 3-Fluoro-10-hydroxy-14-methyl-8,13,13b,14-tetrahydro-7H-indolo[2',3':3,4]pyrido[2,1-b]quinazolin-5-one release by measuring parent compound retention time incubated for 8 hrs by UPLC-QTOF/MS analysis; type: ADME, cell-based; details: hct-116, 8 h
Outline: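 Compounds incubated with HCT116 cells; culture media analysed by HPLC after 8, 48 and 72 h. Relative release rate taken from relative peak areas; parent and product identified by retention time.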

[13] = Drug metabolism in PBS buffer assessed as H2O2-mediated 3-Fluoro-10-hydroxy-14-methyl-8,13,13b,14-tetrahydro-7H-indolo[2',3':3,4]pyrido[2,1-b]quinazolin-5-one release rate at pH 7.4 incubated for 8 hrs in presence of 0.05 mM H2O2 by HPLC analysis; type: physicochemical; details: pH 7.4, 8 h
Outline: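 Release of the parent compound after treatment with H2O2 at varied concentrations, including 0.05 mM, in PBS pH 7.4. Analysed by HPLC.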

HCT-116 [14] = test: Induction of cell cycle arrest in human HCT116 cells assessed as accumulation at G2 phase at 0.2 uM incubated for 24 hrs by propidium iodide staining based flow cytometry (reference value: 18.51 to 20.82%); type: functional
HCT-116 [15] = test: Induction of cell cycle arrest in human HCT116 cells assessed as accumulation at G1 phase at 0.4 uM incubated for 24 hrs by propidium iodide staining based flow cytometry (reference value: 38.49 to 51.18%); type: functional
HCT-116 [16] = test: Induction of cell cycle arrest in human HCT116 cells assessed as accumulation at G1 phase at 0.05 uM incubated for 24 hrs by propidium iodide staining based flow cytometry (reference value: 38.49 to 51.18%); type: functional
[17] = Drug metabolism in human HCT116 cells assessed as 3-Fluoro-10-hydroxy-14-methyl-8,13,13b,14-tetrahydro-7H-indolo[2',3':3,4]pyrido[2,1-b]quinazolin-5-one release at 0.2 mM by UPLC-QTOF/MS analysis relative to control; type: ADME, cell-based; details: hct-116, 200 µM, TDE = time-dependent effect
HCT-116 [18] = test: Induction of apoptosis in human HCT116 cells incubated for 48 hrs by AnnexinV-FITC/PI staining based flow cytometric analysis; type: functional, cell-based
HCT-116 [19] = test: Induction of apoptosis in human HCT116 cells assessed as apoptotic cells at 0.4 uM incubated for 48 hrs by AnnexinV-FITC/PI staining based flow cytometric analysis (reference value: 6.25 to 8.23%); type: functional; outline: as §3
[20] = molecular target: T2, DNA topoisomerase II (Homo sapiens); test: Inhibition of Top2 (unknown origin) using supercoiled pBR322 plasmid as substrate incubated for 30 mins by PI staining based agarose gel electrophoresis analysis; type: protein assay
HCT-116 [21] = test: Induction of cell cycle arrest in human HCT116 cells assessed as accumulation at G1 phase at 0.2 uM incubated for 24 hrs by propidium iodide staining based flow cytometry (reference value: 38.49 to 51.18%); type: functional
[22] = Metabolic stability in mouse liver microsomes assessed as half life at 1 uM preincubated with compound followed by NADPH addition measured upto 45 mins by LC-MS/MS analysis; type: ADME, Microsome
Outline: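 In vitro stability in liver microsomes; terminal half-life determined.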

HCT-116 [23] = test: Induction of cell cycle arrest in human HCT116 cells assessed as accumulation at G2 phase at 0.05 uM incubated for 24 hrs by propidium iodide staining based flow cytometry (reference value: 18.51 to 20.82%); type: functional
[24] = Homo sapiens, MCF7, 72 h, read-out: IC50
[25] = Homo sapiens, HCT-116, 72 h, read-out: IC50
[26] = Homo sapiens, A549, 72 h, read-out: IC50

SMILES | inhibition [2] | IC50 (MCF7; [24]) [nM] | IC50 (HCT-116 [1]; [25]) [nM] | inhibition [3] | IC50 (A549; [26]) [nM] | also measured
CC(=O)Oc1ccc(CCl)cc1 | – | – | – | – | – | IC50 (MCF7; mcf7): Not Active; IC50 (HCT-116 [1]; hct-116): Not Active; IC50 (A549; a549): Not Active
CN1c2ccccc2C(=O)N2CCc3c(n(C(=O)OC(C)(C)C)c4ccc(OCc5ccc(B6OC(C)(C)C(C)(C)O6)cc5)cc34)C21 (stereo not given) | – | 4130 | 4180 | – | 3440 | –
CN1c2ccccc2C(=O)N2CCc3c([nH]c4ccc(O)cc34)C21 (stereo not given) | – | 270 | 55 | Active | 84 | –
CN1c2ccc(F)cc2C(=O)N2CCc3c([nH]c4ccc(B5OC(C)(C)C(C)(C)O5)cc34)C21 (stereo not given) | – | 960 | 170 | – | 110 | –
CN1c2ccccc2C(=O)N2CCc3c(n(C(=O)OC(C)(C)C)c4ccc(OCc5ccc(B(O)O)cc5)cc34)C21 (stereo not given) | – | 1580 | 520 | – | 7200 | –

More lines, main results first:

inhibition [2] | IC50 (MCF7; [24]) [nM] | IC50 (HCT-116 [1]; [25]) [nM] | inhibition [3] | IC50 (A549; [26]) [nM] | SMILES | also measured
Active | 86 | 65 | Active | 100 | CN1c2ccccc2C(=O)N2CCc3c([nH]c4ccc(OC(=O)OCc5ccc(B6OC(C)(C)C(C)(C)O6)cc5)cc34)C21 (stereo not given) | inhibition [4]: Active
– | 94 | 63 | Active | 40 | CN1c2ccc(F)cc2C(=O)N2CCc3c([nH]c4ccc(B(O)O)cc34)C21 (stereo not given) | –
– | 97 | 150 | – | 120 | CN1c2ccc(F)cc2C(=O)N2CCc3c([nH]c4ccc(OCc5ccc(B6OC(C)(C)C(C)(C)O6)cc5)cc34)C21 (stereo not given) | –
Active | 32 | 41 | Active | 44 | CN1c2ccc(F)cc2C(=O)N2CCc3c([nH]c4ccc(OC(=O)OCc5ccc(B(O)O)cc5)cc34)C21 (stereo not given) | Activity (HCT-116 [5]): 56.44%; Activity (HCT-116 [6]): 54.28%; Activity (HCT-116 [7]): 44.4%; inhibition [8]: Active; Activity (HCT-116 [9]): 51.23%; Activity (HCT-116 [10]): 43.36%; Activity (HCT-116 [11]): 48.96%; Retention_time [12]: 8.6 min; Drug metabolism [13]: Dose-dependent effect; Activity (HCT-116 [14]): 43.45%; Activity (HCT-116 [15]): 5.41%; Activity (HCT-116 [16]): 14.09%; Drug metabolism [17]: Tde; Activity (HCT-116 [18]): Dose-dependent effect; Activity (HCT-116 [19]): 64.47%; inhibition [20]: Active; Activity (HCT-116 [21]): 7.6%; half-life at 1 µM [22]: 44.4 s; inhibition [4]: Active; Activity (HCT-116 [23]): 29.47%
Active | 59 | 83 | Active | 73 | CN1c2ccc(F)cc2C(=O)N2CCc3c([nH]c4ccc(OCc5ccc(B(O)O)cc5)cc34)C21 (stereo not given) | inhibition [20]: Active
